Measured values from ChEMBL document CHEMBL1141202, “Novel CCR1 antagonists with oral activity in the mouse collagen induced arthritis” (Bioorg Med Chem Lett, 2005).
pIC50: −log10 of the molar value.

Experiments:
[1] = biological target: T1, C-C chemokine receptor type 1 (Homo sapiens, UniProt P32246); test: Antagonistic activity at human CCR1 by inhibition of MIP-1alpha induced calcium mobilization in THP1 cells; format: functional, cell-based, THP-1
T1 sequence (P32246 whole entry): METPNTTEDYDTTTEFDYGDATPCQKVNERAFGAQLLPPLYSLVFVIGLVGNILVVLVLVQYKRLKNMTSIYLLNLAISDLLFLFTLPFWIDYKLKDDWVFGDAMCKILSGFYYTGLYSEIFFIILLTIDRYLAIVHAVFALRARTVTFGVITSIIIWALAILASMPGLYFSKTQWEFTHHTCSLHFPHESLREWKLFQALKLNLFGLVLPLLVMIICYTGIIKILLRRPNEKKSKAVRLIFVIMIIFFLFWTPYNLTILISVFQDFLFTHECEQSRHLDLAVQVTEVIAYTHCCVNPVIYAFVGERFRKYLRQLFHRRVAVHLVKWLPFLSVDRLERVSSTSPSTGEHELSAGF
How it was run: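 THP-1 cells with native CCR1 expression; preincubated with antagonist 30 min at RT, then stimulated with 3 nM MIP-1α; calcium response read as fluo-4 fluorescence.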

[2] = biological target: T2, C-C chemokine receptor type 1 (Mus musculus, UniProt P51675); test: Antagonistic activity at mouse CCR1 in CHO-K1 cells; format: functional, cell-based
T2 sequence (P51675 whole entry): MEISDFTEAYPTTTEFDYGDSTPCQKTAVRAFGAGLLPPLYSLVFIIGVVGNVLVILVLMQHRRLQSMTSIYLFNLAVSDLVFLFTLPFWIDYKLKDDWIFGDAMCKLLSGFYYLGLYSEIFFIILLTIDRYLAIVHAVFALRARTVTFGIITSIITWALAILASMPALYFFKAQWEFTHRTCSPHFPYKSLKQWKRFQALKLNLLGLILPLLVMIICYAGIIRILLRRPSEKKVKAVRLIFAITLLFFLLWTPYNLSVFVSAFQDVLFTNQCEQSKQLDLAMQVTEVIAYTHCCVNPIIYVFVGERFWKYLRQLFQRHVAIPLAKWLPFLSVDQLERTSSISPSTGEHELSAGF
How it was run: (§1)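 CHO-K1 cells stably transfected with human, mouse or rat CCR1; membranes used in a scintillation proximity assay with radiolabelled MIP-1α as ligand.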

[3] = biological target: T1, C-C chemokine receptor type 1; test: Antagonistic activity at human CCR1 in CHO-K1 cells; format: functional, cell-based; how it was run: as §1
[4] = Oral bioavailability in rat; format: ADME, organism-based; settings: in vivo
[5] = AUC in rat; format: ADME, organism-based; settings: plasma
Rattus norvegicus = organism: Rattus norvegicus; test: Maximum concentration in rat; format: ADME, organism-based; settings: in vivo
[6] = Half life in rat; format: ADME, organism-based; settings: in vivo
[7] = biological target: 5-hydroxytryptamine receptor 7 (Homo sapiens, UniProt P34969); test: Inhibition of human 5HT7 receptor
[8] = biological target: 5-hydroxytryptamine receptor 2A (Homo sapiens, UniProt P28223); test: Inhibition of human 5HT2A receptor
[9] = biological target: 5-hydroxytryptamine receptor 1A (Homo sapiens, UniProt P08908); test: Inhibition of human 5HT1A receptor
5-hydroxytryptamine receptor 1A, sequence (P08908 whole entry): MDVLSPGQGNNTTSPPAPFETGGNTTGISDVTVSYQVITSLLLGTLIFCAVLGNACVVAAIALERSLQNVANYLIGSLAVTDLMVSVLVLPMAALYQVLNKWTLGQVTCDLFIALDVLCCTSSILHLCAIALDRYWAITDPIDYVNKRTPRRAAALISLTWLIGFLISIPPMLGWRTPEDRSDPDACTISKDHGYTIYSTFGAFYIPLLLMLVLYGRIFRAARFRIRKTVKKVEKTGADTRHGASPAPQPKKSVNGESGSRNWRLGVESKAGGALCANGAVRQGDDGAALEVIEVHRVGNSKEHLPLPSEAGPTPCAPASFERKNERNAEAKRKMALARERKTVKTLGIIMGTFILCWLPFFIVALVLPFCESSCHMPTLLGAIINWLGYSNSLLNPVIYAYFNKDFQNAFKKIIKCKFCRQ

[10] = biological target: Alpha-2B adrenergic receptor (Homo sapiens, UniProt P18089); test: Inhibition of human adrenergic alpha-2B receptor
D(4) dopamine receptor = D(4) dopamine receptor (Homo sapiens, UniProt P21917); test: Inhibition of human dopamine receptor D4.4
D(4) dopamine receptor, sequence (P21917 whole entry): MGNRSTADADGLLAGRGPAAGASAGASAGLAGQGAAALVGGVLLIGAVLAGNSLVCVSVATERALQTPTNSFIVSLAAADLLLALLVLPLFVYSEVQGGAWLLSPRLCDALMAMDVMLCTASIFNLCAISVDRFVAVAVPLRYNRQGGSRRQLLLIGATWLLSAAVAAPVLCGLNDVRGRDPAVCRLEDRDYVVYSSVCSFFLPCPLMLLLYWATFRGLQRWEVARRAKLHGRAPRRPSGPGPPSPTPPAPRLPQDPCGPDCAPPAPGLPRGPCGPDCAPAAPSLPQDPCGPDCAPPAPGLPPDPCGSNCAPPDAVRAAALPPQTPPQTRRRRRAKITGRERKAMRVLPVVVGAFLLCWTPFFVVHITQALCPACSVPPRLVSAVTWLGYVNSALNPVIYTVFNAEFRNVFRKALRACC

[11] = biological target: 5-hydroxytryptamine receptor 1B (Homo sapiens, UniProt P28222); test: Inhibition of human 5HT1B receptor
D(2) dopamine receptor = D(2) dopamine receptor (Homo sapiens, UniProt P14416); test: Inhibition of human dopamine receptor D2
[12] = biological target: Alpha-2C adrenergic receptor (Homo sapiens, UniProt P18825); test: Inhibition of human adrenergic alpha-2C receptor
[13] = biological target: Muscarinic acetylcholine receptor M3 (Homo sapiens, UniProt P20309); test: Inhibition of human muscarinic receptor M3
[14] = biological target: Adrenergic receptor alpha-1 (Homo sapiens, UniProt P35348+P25100+P35368); test: Inhibition of human adrenergic alpha-1 receptor; format: protein assay
[15] = biological target: Alpha-2A adrenergic receptor (Homo sapiens, UniProt P08913); test: Inhibition of human adrenergic alpha-2A receptor
Alpha-2A adrenergic receptor, sequence (P08913 whole entry): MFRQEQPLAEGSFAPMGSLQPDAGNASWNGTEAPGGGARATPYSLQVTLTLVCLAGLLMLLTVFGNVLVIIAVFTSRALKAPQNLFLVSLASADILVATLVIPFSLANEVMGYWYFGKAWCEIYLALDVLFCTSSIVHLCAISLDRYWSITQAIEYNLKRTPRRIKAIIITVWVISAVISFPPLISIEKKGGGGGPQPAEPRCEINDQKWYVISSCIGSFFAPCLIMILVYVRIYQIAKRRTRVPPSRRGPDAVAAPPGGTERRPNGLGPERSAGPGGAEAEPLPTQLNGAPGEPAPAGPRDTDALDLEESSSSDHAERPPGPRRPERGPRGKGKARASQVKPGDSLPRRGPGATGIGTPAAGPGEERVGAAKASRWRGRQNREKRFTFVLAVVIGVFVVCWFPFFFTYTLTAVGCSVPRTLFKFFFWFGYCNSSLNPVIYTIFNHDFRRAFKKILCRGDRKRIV

D(3) dopamine receptor = D(3) dopamine receptor (Homo sapiens, UniProt P35462); test: Inhibition of human dopamine receptor D3
[16] = biological target: Muscarinic acetylcholine receptor M5 (Homo sapiens, UniProt P08912); test: Inhibition of human muscarinic receptor M5
Muscarinic acetylcholine receptor M5, sequence (P08912 whole entry): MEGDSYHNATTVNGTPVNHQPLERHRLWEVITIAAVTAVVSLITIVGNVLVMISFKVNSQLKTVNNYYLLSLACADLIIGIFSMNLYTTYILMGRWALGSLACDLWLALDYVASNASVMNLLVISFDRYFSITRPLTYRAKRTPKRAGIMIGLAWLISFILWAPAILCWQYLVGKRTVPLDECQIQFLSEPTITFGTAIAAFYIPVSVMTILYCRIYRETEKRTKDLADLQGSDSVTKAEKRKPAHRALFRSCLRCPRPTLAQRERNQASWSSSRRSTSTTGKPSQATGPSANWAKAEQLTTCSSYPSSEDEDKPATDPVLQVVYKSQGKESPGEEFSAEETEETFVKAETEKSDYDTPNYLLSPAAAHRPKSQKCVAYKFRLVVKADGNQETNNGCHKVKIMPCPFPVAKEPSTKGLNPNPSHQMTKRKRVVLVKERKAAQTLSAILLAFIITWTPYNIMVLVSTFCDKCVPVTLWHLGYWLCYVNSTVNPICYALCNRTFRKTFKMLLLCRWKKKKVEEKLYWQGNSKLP

[17] = biological target: Serotonin 3 (5-HT3) receptor; test: Inhibition of human 5HT3 receptor; format: protein-complex assay
Mu-type opioid receptor = Mu-type opioid receptor (Homo sapiens, UniProt P35372); test: Inhibition of human mu opioid receptor
Mu-type opioid receptor, sequence (P35372 whole entry): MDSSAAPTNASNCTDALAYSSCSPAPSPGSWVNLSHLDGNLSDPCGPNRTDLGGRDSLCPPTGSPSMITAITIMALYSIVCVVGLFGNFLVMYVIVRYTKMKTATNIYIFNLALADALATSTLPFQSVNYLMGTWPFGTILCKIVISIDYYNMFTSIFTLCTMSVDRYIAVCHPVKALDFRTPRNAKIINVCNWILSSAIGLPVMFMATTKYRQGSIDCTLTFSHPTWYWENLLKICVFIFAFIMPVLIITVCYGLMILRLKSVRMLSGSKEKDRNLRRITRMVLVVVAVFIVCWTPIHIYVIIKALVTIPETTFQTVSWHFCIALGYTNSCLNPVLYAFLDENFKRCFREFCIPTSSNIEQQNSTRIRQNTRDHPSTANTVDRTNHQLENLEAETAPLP

[18] = biological target: Beta-2 adrenergic receptor (Homo sapiens, UniProt P07550); test: Inhibition of human adrenergic beta-2 receptor
Beta-2 adrenergic receptor, sequence (P07550 whole entry): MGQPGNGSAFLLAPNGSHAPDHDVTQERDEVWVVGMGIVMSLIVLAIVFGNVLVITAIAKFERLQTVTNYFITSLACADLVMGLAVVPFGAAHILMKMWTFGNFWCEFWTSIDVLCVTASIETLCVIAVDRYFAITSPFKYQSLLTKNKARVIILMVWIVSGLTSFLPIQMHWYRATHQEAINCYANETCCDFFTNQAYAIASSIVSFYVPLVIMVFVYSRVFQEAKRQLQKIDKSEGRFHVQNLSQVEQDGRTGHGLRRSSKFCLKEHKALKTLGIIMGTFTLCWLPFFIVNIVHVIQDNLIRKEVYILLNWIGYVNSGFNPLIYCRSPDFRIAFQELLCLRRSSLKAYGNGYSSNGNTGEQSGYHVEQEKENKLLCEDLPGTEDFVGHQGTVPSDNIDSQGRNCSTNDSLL

D(1A) dopamine receptor = D(1A) dopamine receptor (Homo sapiens, UniProt P21728); test: Inhibition of human dopamine receptor D1
[19] = biological target: Beta-1 adrenergic receptor (Homo sapiens, UniProt P08588); test: Inhibition of human adrenergic beta-1 receptor
Beta-1 adrenergic receptor, sequence (P08588 whole entry): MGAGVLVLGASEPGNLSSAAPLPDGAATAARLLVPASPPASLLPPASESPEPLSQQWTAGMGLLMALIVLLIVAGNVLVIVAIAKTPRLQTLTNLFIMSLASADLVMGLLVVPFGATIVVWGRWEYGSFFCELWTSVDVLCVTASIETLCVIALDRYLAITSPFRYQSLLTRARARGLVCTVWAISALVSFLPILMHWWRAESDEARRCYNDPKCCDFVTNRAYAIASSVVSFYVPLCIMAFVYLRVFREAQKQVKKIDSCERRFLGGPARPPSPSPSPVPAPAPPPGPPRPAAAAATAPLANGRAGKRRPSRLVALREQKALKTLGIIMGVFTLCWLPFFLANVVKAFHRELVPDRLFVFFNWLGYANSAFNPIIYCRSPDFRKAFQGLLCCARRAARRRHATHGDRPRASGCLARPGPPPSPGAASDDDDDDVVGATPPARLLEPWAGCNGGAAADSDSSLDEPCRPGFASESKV

[20] = biological target: Delta-type opioid receptor (Homo sapiens, UniProt P41143); test: Inhibition of human delta opioid receptor
Delta-type opioid receptor, sequence (P41143 whole entry): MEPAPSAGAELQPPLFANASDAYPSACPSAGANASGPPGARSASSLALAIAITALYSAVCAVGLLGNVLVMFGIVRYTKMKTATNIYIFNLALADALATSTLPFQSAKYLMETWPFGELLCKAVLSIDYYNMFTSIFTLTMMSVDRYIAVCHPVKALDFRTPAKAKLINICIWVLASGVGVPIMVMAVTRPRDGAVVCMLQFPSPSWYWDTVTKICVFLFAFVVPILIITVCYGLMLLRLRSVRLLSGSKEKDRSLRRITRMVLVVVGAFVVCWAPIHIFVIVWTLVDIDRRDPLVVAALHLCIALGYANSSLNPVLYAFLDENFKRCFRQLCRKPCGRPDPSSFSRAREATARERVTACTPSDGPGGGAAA

[21] = biological target: Muscarinic acetylcholine receptor M2 (Homo sapiens, UniProt P08172); test: Inhibition of human muscarinic receptor M2
Muscarinic acetylcholine receptor M2, sequence (P08172 whole entry): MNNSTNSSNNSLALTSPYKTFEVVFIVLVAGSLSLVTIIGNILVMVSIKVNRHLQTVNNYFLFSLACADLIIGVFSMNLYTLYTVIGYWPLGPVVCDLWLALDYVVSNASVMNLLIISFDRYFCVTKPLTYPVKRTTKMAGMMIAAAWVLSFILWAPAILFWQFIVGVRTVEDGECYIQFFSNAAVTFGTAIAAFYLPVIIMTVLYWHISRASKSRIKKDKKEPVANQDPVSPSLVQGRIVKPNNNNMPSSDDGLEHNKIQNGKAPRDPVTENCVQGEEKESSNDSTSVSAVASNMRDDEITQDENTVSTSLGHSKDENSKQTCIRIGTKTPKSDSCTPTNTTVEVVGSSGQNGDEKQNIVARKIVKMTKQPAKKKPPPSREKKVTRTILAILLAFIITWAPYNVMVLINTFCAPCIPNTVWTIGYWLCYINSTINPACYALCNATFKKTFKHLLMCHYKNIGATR

[22] = biological target: Muscarinic acetylcholine receptor M1 (Homo sapiens, UniProt P11229); test: Inhibition of human muscarinic receptor M1
[23] = biological target: C-C chemokine receptor type 5 (Mus musculus, UniProt P51682); test: Inhibition of mouse CCR5
[24] = biological target: 5-hydroxytryptamine receptor 2C (Homo sapiens, UniProt P28335); test: Inhibition of human 5HT2C receptor
[25] = biological target: 5-hydroxytryptamine receptor 6 (Homo sapiens, UniProt P50406); test: Inhibition of human 5HT6 receptor
5-hydroxytryptamine receptor 6, sequence (P50406 whole entry): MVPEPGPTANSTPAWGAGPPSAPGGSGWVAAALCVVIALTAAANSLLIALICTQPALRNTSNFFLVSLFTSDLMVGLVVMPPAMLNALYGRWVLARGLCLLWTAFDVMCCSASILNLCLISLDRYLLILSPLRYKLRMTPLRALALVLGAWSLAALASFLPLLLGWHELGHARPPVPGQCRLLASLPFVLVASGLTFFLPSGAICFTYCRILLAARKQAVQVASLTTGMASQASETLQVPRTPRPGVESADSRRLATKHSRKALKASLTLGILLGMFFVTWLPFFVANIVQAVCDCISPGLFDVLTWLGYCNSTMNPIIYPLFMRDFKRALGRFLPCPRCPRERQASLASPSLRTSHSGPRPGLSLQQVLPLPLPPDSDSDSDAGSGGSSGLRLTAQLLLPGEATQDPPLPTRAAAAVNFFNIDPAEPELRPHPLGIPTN

[26] = biological target: 5-hydroxytryptamine receptor 2B (Homo sapiens, UniProt P41595); test: Inhibition of human 5HT2B receptor
5-hydroxytryptamine receptor 2B, sequence (P41595 whole entry): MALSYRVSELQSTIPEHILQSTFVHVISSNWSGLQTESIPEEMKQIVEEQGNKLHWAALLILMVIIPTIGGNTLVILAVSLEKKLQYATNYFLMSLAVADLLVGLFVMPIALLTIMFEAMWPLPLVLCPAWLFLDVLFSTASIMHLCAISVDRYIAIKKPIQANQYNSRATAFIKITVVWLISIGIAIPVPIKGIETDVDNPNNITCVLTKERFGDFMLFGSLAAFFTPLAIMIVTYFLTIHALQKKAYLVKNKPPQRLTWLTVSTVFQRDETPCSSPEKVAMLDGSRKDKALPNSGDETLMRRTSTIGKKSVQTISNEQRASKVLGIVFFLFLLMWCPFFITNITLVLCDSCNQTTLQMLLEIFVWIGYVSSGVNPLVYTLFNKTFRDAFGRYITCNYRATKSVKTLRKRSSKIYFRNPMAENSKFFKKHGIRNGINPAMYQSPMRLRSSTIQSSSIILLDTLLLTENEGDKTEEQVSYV

[27] = biological target: C-C chemokine receptor type 6 (Homo sapiens, UniProt P51684); test: Inhibition of human CCR6
[28] = biological target: C-C chemokine receptor type 2 (Homo sapiens, UniProt P41597); test: Inhibition of human CCR2b
[29] = biological target: Muscarinic acetylcholine receptor M4 (Homo sapiens, UniProt P08173); test: Inhibition of human muscarinic receptor M4
[30] = biological target: C-C chemokine receptor type 3 (Homo sapiens, UniProt P51677); test: Inhibition of human CCR3
[31] = biological target: Kappa-type opioid receptor (Homo sapiens, UniProt P41145); test: Inhibition of human kappa opioid receptor

CC(=O)Nc1cc2ncccc2cc1/C=C/C(=O)N1CCN(Cc2ccc(F)cc2)C[C@H]1C
pIC50 [1]: 7.70 | pIC50 [2]: 6.00 | pIC50 [3]: 7.52

COc1cc2c(cc1Cl)NC(=O)NC2CC(=O)N1CCN(Cc2ccc(F)cc2)C[C@H]1C (stereo partly drawn)
pIC50 [3]: 6.10

CC(=O)Nc1cc(Cl)ccc1/C=C/C(=O)N1CC2CCC(C1)N2Cc1ccc(F)cc1
pIC50 [3]: 6.52

CC(=O)Nc1cc(Cl)ccc1/C=C/C(=O)N1C2CCC1CN(Cc1ccc(F)cc1)C2
pIC50 [3]: 6.70

CN(C)CC(=O)Nc1cc(Cl)ccc1/C=C/C(=O)N1C2CCC1CN(Cc1ccc(F)cc1)C2
pIC50 [1]: 8.05 | bioavailability [4]: 77% | AUC [5]: 1070 ng·h/mL | Cmax (Rattus norvegicus): 0.407 µM | half-life [6]: 175 min | pIC50 [2]: 7.40 | pIC50 [3]: 7.52

CC(=O)Nc1cc(Cl)ccc1/C=C/C(=O)N1CCCN(Cc2ccc(F)cc2)C[C@H]1C
pIC50 [3]: 5.80

C[C@@H]1CN(Cc2ccc(F)cc2)CCN1C(=O)/C=C/c1ccc(Cl)cc1NC(N)=O
bioavailability [4]: 90% | AUC [5]: 487 ng·h/mL | Cmax (Rattus norvegicus): 0.934 µM | half-life [6]: 660 min

CC(=O)Nc1cc(Cl)ccc1/C=C/C(=O)N1CCN(Cc2ccc(F)cc2)C[C@H]1C
pIC50 [7]: < 6.00 | pIC50 [8]: < 6.00 | pIC50 [9]: < 6.00 | pIC50 [10]: < 6.00 | pIC50 (D(4) dopamine receptor): < 6.00 | pIC50 [11]: < 6.00 | pIC50 (D(2) dopamine receptor): < 6.00 | bioavailability [4]: 95% | pIC50 [12]: < 6.00 | pIC50 [13]: < 6.00 | AUC [5]: 784 ng·h/mL | IC50 [14]: > 1 µM | pIC50 [15]: < 6.00 | pIC50 (D(3) dopamine receptor): < 6.00 | pIC50 [16]: < 6.00 | Cmax (Rattus norvegicus): 0.85 µM | pIC50 [17]: < 6.00 | pIC50 (Mu-type opioid receptor): < 6.00 | pIC50 [18]: < 6.00 | pIC50 (D(1A) dopamine receptor): < 6.00 | pIC50 [19]: < 6.00 | half-life [6]: 990 min | pIC50 [20]: < 6.00 | pIC50 [21]: < 6.00 | pIC50 [22]: < 6.00 | pIC50 [23]: < 5.00 | pIC50 [24]: < 6.00 | pIC50 [25]: < 6.00 | pIC50 [26]: < 6.00 | pIC50 [27]: < 4.00 | pIC50 [28]: < 5.00 | pIC50 [29]: < 6.00 | pIC50 [30]: < 5.00 | pIC50 [31]: < 6.00

COc1cc(/C=C/C(=O)N2C3CCC2CN(Cc2ccc(F)cc2)C3)c(NC(C)=O)cc1Cl
bioavailability [4]: 83% | AUC [5]: 158 ng·h/mL | Cmax (Rattus norvegicus): 0.08 µM | half-life [6]: 306 min | pIC50 [2]: 8.40 | pIC50 [3]: 8.15

CC(=O)Nc1cc(Cl)ccc1/C=C/C(=O)N1C[C@H]2C[C@@H]1CN2Cc1ccc(F)cc1
pIC50 [3]: 5.77

CC(=O)Nc1cc(Cl)ccc1CCC(=O)N1CCN(Cc2ccc(F)cc2)C[C@H]1C
pIC50 [3]: 6.44

CC(=O)Nc1cc2ncccc2cc1/C=C/C(=O)N1C2CCC1CN(Cc1ccc(F)cc1)C2
pIC50 [2]: 7.30 | pIC50 [3]: 6.82

C[C@@H]1CN(Cc2ccc(F)cc2)CCN1C(=O)COc1ccc(Cl)cc1NC(N)=O.Cl [BX 471]
bioavailability [4]: 100% | AUC [5]: 139 ng·h/mL | Cmax (Rattus norvegicus): 0.4 µM | half-life [6]: 114 min

CC(=O)Nc1cc2ccccc2cc1/C=C/C(=O)N1CCN(Cc2ccc(F)cc2)C[C@H]1C
pIC50 [1]: 7.89 | pIC50 [2]: 6.30 | pIC50 [3]: 7.10

COc1cc(/C=C/C(=O)N2CCN(Cc3ccc(F)cc3)C[C@H]2C)c(NC(C)=O)cc1Cl
bioavailability [4]: 100% | AUC [5]: 750 ng·h/mL | Cmax (Rattus norvegicus): 0.396 µM | half-life [6]: 246 min
